Source: ChEMBL document CHEMBL1121584, “Soft drugs. 3. A new class of anticholinergic agents” (J Med Chem, 1980)
Values belong to the compound of their own block, whether it stands above or below them.

Columns and labels:
Sus scrofa [1] = species on record: Sus scrofa; experiment: The hydrolytic kinetics expressed as Kobs was measured in […] at 37 degree C; format: ADME; conditions: pig
Procedure, shortened: (§1)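 Hog liver carboxylesterase (EC 3.1.1.1), 2.4 units, with substrate at 5.6×10^-3 mol L-1 in 0.5 M potassium phosphate pH 7.4 containing gentisate internal standard, 37 °C. Rate was taken from acid formation.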

[2] = Half life period was measured at 7.4 pH from d[acid]/dt.; format: ADME; conditions: pH 7.4
Procedure, shortened: (§2)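 Chemical hydrolysis in 0.5 M potassium phosphate, pH 7.4, 37 °C. Rate was followed by appearance of the acid product or loss of the quaternary salt. Where salt contained amine hydrochloride, initial concentration was taken from final acid after complete hydrolysis. Half-life was estimated from both where resolved.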

Cavia porcellus [3] = species on record: Cavia porcellus; experiment: Antihistamine activity was measured by the guinea pig ileum test.; format: functional; conditions: Cavia porcellus, Ileum; read-out: pA2 (converted)
Procedure, shortened: (§3)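 Guinea pig ileum strips, McEwan's solution, Carbogen, 37 °C, 1 g tension. Cumulative histamine concentration-response curves were recorded before and after 15–20 min equilibration with rising antagonist concentrations. pA2 came from dose ratios of mean curves.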

[4] = Half life period was measured at 7.4 pH from d[quant]/dt.; format: ADME; conditions: pH 7.4; procedure, shortened: as §2
Sus scrofa [5] = species on record: Sus scrofa; experiment: Half life period was measured at 37 degree C in […] from d[acid]/dt.; format: ADME; conditions: pig, in vitro; in the assay text read “esterase” for “plasma”; procedure, shortened: as §1
Canis familiaris [6] = species on record: Canis familiaris; experiment: The hydrolytic kinetics expressed as Kobs was measured in dog plasma at 37 degree C; format: ADME, Canis lupus familiaris
Procedure, shortened: (§4)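 Fresh dog blood was centrifuged and the upper layer filtered through 0.8 and 0.2 µm membranes. 2 mL plasma samples with gentisic acid internal standard were incubated. 5 µL aliquots taken at intervals were assayed against acid standard curves in methanol. Rates came from acid appearance or quaternary salt loss.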

[7] = Half life period was measured at 37 degree C in dog plasma from d[quant]/dt.; format: ADME, Canis lupus familiaris; procedure, shortened: as §4
Cavia porcellus [8] = species on record: Cavia porcellus; experiment: Anticholinergic activity was measured by the guinea pig ileum test.; format: functional; conditions: Cavia porcellus, Ileum; read-out: pA2 (converted)
Procedure, shortened: (§5)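 Guinea pig whole ileum strips in McEwan's solution, gassed with O2/CO2 95:5, 37 °C organ bath, 1 g tension. Cumulative acetylcholine concentration-response curves were run to constancy, then repeated after 15–20 min equilibration with increasing antagonist concentrations. Mean curves gave dose ratios, from which competitive antagonism and pA2 were derived.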

Felis catus [9] = species on record: Felis catus; experiment: acetylcholine antagonist effect of compound on cat blood pressure at concentration 5.4*10e-8 in 2 min
Felis catus [10] = species on record: Felis catus; experiment: acetylcholine antagonist effect of compound on cat blood pressure at concentration 5.4*10e-8 in 28 min
Felis catus [11] = species on record: Felis catus; experiment: acetylcholine antagonist effect of compound on cat blood pressure at concentration 5.7*10e-9 in 2 min; format: functional
Procedure, shortened: (§6)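 Adult cats anesthetized ip with α-chloralose (80 mg/kg) plus sodium pentobarbitone (6 mg/kg), bilaterally vagotomized, artificially respired. Carotid arterial pressure recorded. Drugs given iv via brachial vein. Acetylcholine dose giving 70-80% of maximal vasodepressor response used throughout. Test drug injected, acetylcholine response checked 1 min later, then every ~2-3 min. Value is % of control vasodepressor response to acetylcholine.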

Felis catus [12] = species on record: Felis catus; experiment: acetylcholine antagonist effect of compound on cat blood pressure at concentration 5.7*10e-8 in 13 min; format: functional
Procedure, shortened: (§7)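 Adult cats under ip α-chloralose (80 mg/kg) plus pentobarbitone (6 mg/kg), bilaterally vagotomized and artificially respired. Carotid blood pressure was recorded. An iv acetylcholine dose giving 70–80% of maximal vasodepressor response was used. After iv test drug, acetylcholine responses were checked at 1 min and then every 2–3 min and expressed as % of control. Doses were given in mol/kg, escalating after recovery.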

Felis catus [13] = species on record: Felis catus; experiment: acetylcholine antagonist effect of compound on cat blood pressure at concentration 5.7*10e-8 in 18 min; format: functional; procedure, shortened: as §7
Felis catus [14] = experiment: acetylcholine antagonist effect of compound on cat blood pressure at concentration 5.7*10e-8 mol/kg in 1 min; format: functional; procedure, shortened: as §7
Felis catus [15] = species on record: Felis catus; experiment: acetylcholine antagonist effect of compound on cat blood pressure at concentration 5.4*10e-8 in 38 min
[16] = The hydrolytic kinetics expressed as Kobs was measured at 9.4 pH at 36 degree C; format: ADME; conditions: pH 9.4
Procedure, shortened: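 Hydrolysis in 0.1 M sodium carbonate-bicarbonate, pH 9.4, ionic strength 0.5 (NaCl added), 36 °C. Kobsd was followed from the rate of acid formation.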

Felis catus [17] = species on record: Felis catus; experiment: acetylcholine antagonist effect of compound on cat blood pressure at concentration 5.4*10e-8 in 33 min
[18] = The hydrolytic kinetics expressed as Kobs was measured at 7.4 pH at 37 degree C; format: ADME; conditions: pH 7.4; procedure, shortened: as §2
Felis catus [19] = species on record: Felis catus; experiment: acetylcholine antagonist effect of compound on cat blood pressure at concentration 5.7*10e-9 in 4 min; format: functional; procedure, shortened: as §6
Felis catus [20] = species on record: Felis catus; experiment: acetylcholine antagonist effect of compound on cat blood pressure at concentration 5.7*10e-8 in 23 min; format: functional; procedure, shortened: as §7
[21] = Cholinergic potency was expressed in terms of relative activity vs acetylcholine.; format: functional
Canis familiaris [22] = species on record: Canis familiaris; experiment: The hydrolytic kinetics expressed as Kobs was measured in dog plasma at 36 degree C; format: ADME, Canis lupus familiaris; procedure, shortened: as §4
Felis catus [23] = species on record: Felis catus; experiment: acetylcholine antagonist effect of compound on cat blood pressure at concentration 5.4*10e-8 in 44 min
Felis catus [24] = species on record: Felis catus; experiment: acetylcholine antagonist effect of compound on cat blood pressure at concentration 5.7*10e-9 in 1 min; format: functional; procedure, shortened: as §6
Cavia porcellus [25] = species on record: Cavia porcellus; experiment: Anticholinergic activity was measured by the guinea pig ileum test; c = NA means no activity found at the doses used; format: functional; conditions: read-out: pA2 (converted); procedure, shortened: as §5
Felis catus [26] = species on record: Felis catus; experiment: acetylcholine antagonist effect of compound on cat blood pressure at concentration 5.7*10e-8 in 5 min; format: functional; procedure, shortened: as §6
Cavia porcellus [27] = species on record: Cavia porcellus; experiment: Antihistamine activity was measured by the guinea pig ileum test; c = NA means no activity found at the doses used; format: functional; procedure, shortened: as §3
Felis catus [28] = species on record: Felis catus; experiment: acetylcholine antagonist effect of compound on cat blood pressure at concentration 5.7*10e-8 in 9 min; format: functional; procedure, shortened: as §6
Felis catus [29] = species on record: Felis catus; experiment: acetylcholine antagonist effect of compound on cat blood pressure at concentration 5.7*10e-9 in 7 min; format: functional; procedure, shortened: as §6

K obs (Sus scrofa [1]): 0.00542 min⁻¹ | half-life [2]: 2.6 h | half-life [4]: 2.5 h | T1/2 (Sus scrofa [5]): 2.1 h | K obs (Canis familiaris [6]): 0.00815 min⁻¹ | half-life [7]: 1.4 h
Compound: CCC(C(=O)OC[N+](CC)(CC)CC)c1ccccc1.[Cl-] (configuration not stated)
Kb (Cavia porcellus [3]): 316 nM | Kb (Cavia porcellus [8]): 251 nM

half-life [2]: 20 h | K obs [16]: 0.139 min⁻¹ | K obs [18]: 0.000578 min⁻¹ | K obs (Canis familiaris [22]): 0.00144 min⁻¹ | K obs (Canis familiaris [6]): 0.00168 min⁻¹ | half-life [7]: 6.5 h
Compound: C[N+]1(COC(=O)C(c2ccccc2)C2CCCC2)CCCC1.[Cl-] (configuration not stated)
Response (Felis catus [9]): 0% | Response (Felis catus [10]): 69% | Response (Felis catus [11]): 0% | Response (Felis catus [12]): 31% | Response (Felis catus [13]): 63% | Response (Felis catus [14]): 0% | Response (Felis catus [15]): 88% | Response (Felis catus [17]): 81% | Response (Felis catus [19]): 67% | Response (Felis catus [20]): 63% | Activity [21]: No activity | Response (Felis catus [23]): 88% | Response (Felis catus [24]): 0% | Kb (Cavia porcellus [25]): 3.98 nM | Response (Felis catus [26]): 0% | pA2 (Cavia porcellus [27]): No activity | Response (Felis catus [28]): 0% | Response (Felis catus [29]): 100%
